Reference: ChEMBL document CHEMBL1156517, “Targeting thyroid hormone receptor-beta agonists to the liver reduces cholesterol and triglycerides and improves the therapeutic index” (Proc Natl Acad Sci U S A, 2007)

Columns and labels:
Design in all cases: dose 5 mg/kg, route oral
Conditions in all cases: in vivo
[1] = tested on: Lung; assay: Biodistribution in Sprague-Dawley rat lung at 5 mg/kg, po after 3 hrs; assay type: ADME, organism-based
Outline: (§1)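 Male SD rats (n = 4 per group) were dosed orally with [¹⁴C]-labelled prodrug at 5 mg/kg. Animals were killed 3 or 24 h after dosing. Harvested tissues, blood and plasma were processed and analysed directly for radioactivity by liquid scintillation counting.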

[2] = tested on: Brain; assay: Biodistribution in Sprague-Dawley rat brain at 5 mg/kg, po after 3 hrs; assay type: ADME, organism-based; outline: as §1
[3] = tested on: Blood; assay: Biodistribution in Sprague-Dawley rat blood at 5 mg/kg, po after 24 hrs; assay type: ADME, organism-based; outline: as §1
[4] = tested on: Heart; assay: Biodistribution in Sprague-Dawley rat heart at 5 mg/kg, po after 3 hrs; assay type: ADME, organism-based; outline: as §1
[5] = tested on: Zone of skin; assay: Biodistribution in Sprague-Dawley rat skin at 5 mg/kg, po after 24 hrs; assay type: ADME, organism-based; outline: as §1
[6] = tested on: Thyroid gland; assay: Biodistribution in Sprague-Dawley rat thyroid at 5 mg/kg, po after 3 hrs; assay type: ADME, organism-based
Outline: (§2)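 Male SD rats (n = 4 per group) were given [¹⁴C]-labelled compound at 5 mg/kg per os. They were killed 3 and 24 h after dosing. Harvested tissues were processed and radioactivity was measured directly by liquid scintillation counting.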

[7] = tested on: Pancreas; assay: Biodistribution in Sprague-Dawley rat pancreas at 5 mg/kg, po after 24 hrs; assay type: ADME, organism-based; outline: as §1
[8] = tested on: Adrenal gland; assay: Biodistribution in Sprague-Dawley rat adrenal gland at 5 mg/kg, po after 3 hrs; assay type: ADME, organism-based; outline: as §1
[9] = tested on: Spleen; assay: Biodistribution in Sprague-Dawley rat spleen at 5 mg/kg, po after 3 hrs; assay type: ADME, organism-based; outline: as §2
[10] = tested on: Muscle tissue; assay: Biodistribution in Sprague-Dawley rat muscle at 5 mg/kg, po after 24 hrs; assay type: ADME, organism-based; outline: as §1
[11] = Biodistribution in Sprague-Dawley rat urinary bladder at 5 mg/kg, po after 3 hrs; assay type: ADME, organism-based; outline: as §2
[12] = tested on: Kidney; assay: Biodistribution in Sprague-Dawley rat kidney at 5 mg/kg, po after 24 hrs; assay type: ADME, organism-based; outline: as §1
[13] = tested on: Prostate gland; assay: Biodistribution in Sprague-Dawley rat prostate at 5 mg/kg, po after 3 hrs; assay type: ADME, organism-based; outline: as §1
[14] = tested on: Brain; assay: Biodistribution in Sprague-Dawley rat brain at 5 mg/kg, po after 24 hrs; assay type: ADME, organism-based; outline: as §1
[15] = tested on: Testes; assay: Biodistribution in Sprague-Dawley rat testes at 5 mg/kg, po after 3 hrs; assay type: ADME, organism-based, Testis; outline: as §2
[16] = Biodistribution in Sprague-Dawley rat stomach C&W at 5 mg/kg, po after 24 hrs; assay type: ADME, organism-based; outline: as §2
[17] = tested on: Thymus; assay: Biodistribution in Sprague-Dawley rat thymus at 5 mg/kg, po after 24 hrs; assay type: ADME, organism-based; outline: as §2
[18] = tested on: Liver; assay: Biodistribution in Sprague-Dawley rat liver at 5 mg/kg, po after 3 hrs; assay type: ADME, organism-based; outline: as §1
[19] = Biodistribution in Sprague-Dawley rat small intestine at 5 mg/kg, po after 3 hrs; assay type: ADME, organism-based; outline: as §1
[20] = Biodistribution in Sprague-Dawley rat cervical lymph node at 5 mg/kg, po after 3 hrs; assay type: ADME, organism-based; outline: as §1
[21] = Biodistribution in Sprague-Dawley rat mesenteric lymph at 5 mg/kg, po after 24 hrs; assay type: ADME, organism-based, Mesenteric lymph node; outline: as §1
[22] = Biodistribution in Sprague-Dawley rat bone marrow at 5 mg/kg, po after 24 hrs; assay type: ADME, organism-based; outline: as §1
[23] = tested on: Adrenal gland; assay: Biodistribution in Sprague-Dawley rat adrenal gland at 5 mg/kg, po after 24 hrs; assay type: ADME, organism-based; outline: as §1
[24] = Biodistribution in Sprague-Dawley rat eyes at 5 mg/kg, po after 24 hrs; assay type: ADME, organism-based, Eye; outline: as §1
[25] = tested on: Plasma; assay: Biodistribution in Sprague-Dawley rat plasma at 5 mg/kg, po after 24 hrs; assay type: ADME, organism-based; outline: as §1
[26] = tested on: Zone of skin; assay: Biodistribution in Sprague-Dawley rat skin at 5 mg/kg, po after 3 hrs; assay type: ADME, organism-based; outline: as §1
[27] = Biodistribution in Sprague-Dawley rat stomach at 5 mg/kg, po after 3 hrs; assay type: ADME, organism-based; outline: as §2
[28] = Biodistribution in Sprague-Dawley rat large intestine at 5 mg/kg, po after 3 hrs; assay type: ADME, organism-based
Outline: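 Male SD rats (n = 4 per group) were given a single oral dose of [¹⁴C]-labelled prodrug at 5 mg/kg. They were killed at 3 and 24 h after dosing. Harvested tissues were processed and analysed directly by liquid scintillation counting to give tissue radioactivity concentrations.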

[29] = tested on: Spleen; assay: Biodistribution in Sprague-Dawley rat spleen at 5 mg/kg, po after 24 hrs; assay type: ADME, organism-based; outline: as §1
[30] = Biodistribution in Sprague-Dawley rat large intestine C&W at 5 mg/kg, po after 24 hrs; assay type: ADME, organism-based; outline: as §1
[31] = tested on: Testes; assay: Biodistribution in Sprague-Dawley rat testes at 5 mg/kg, po after 24 hrs; assay type: ADME, organism-based, Testis; outline: as §2
[32] = Biodistribution in Sprague-Dawley rat bone marrow at 5 mg/kg, po after 3 hrs; assay type: ADME, organism-based; outline: as §1
[33] = tested on: Heart; assay: Biodistribution in Sprague-Dawley rat heart at 5 mg/kg, po after 24 hrs; assay type: ADME, organism-based; outline: as §1
[34] = tested on: Thymus; assay: Biodistribution in Sprague-Dawley rat thymus at 5 mg/kg, po after 3 hrs; assay type: ADME, organism-based; outline: as §2
[35] = Biodistribution in Sprague-Dawley rat pituitary gland at 5 mg/kg, po after 24 hrs; assay type: ADME, organism-based; outline: as §1
[36] = Biodistribution in Sprague-Dawley rat large intestine at 5 mg/kg, po after 24 hrs; assay type: ADME, organism-based; outline: as §1
[37] = Biodistribution in Sprague-Dawley rat small intestine at 5 mg/kg, po after 24 hrs; assay type: ADME, organism-based; outline: as §1
[38] = Biodistribution in Sprague-Dawley rat cervical lymph node at 5 mg/kg, po after 24 hrs; assay type: ADME, organism-based; outline: as §1
[39] = Biodistribution in Sprague-Dawley rat urinary bladder at 5 mg/kg, po after 24 hrs; assay type: ADME, organism-based; outline: as §2
[40] = tested on: Plasma; assay: Biodistribution in Sprague-Dawley rat plasma at 5 mg/kg, po after 3 hrs; assay type: ADME, organism-based; outline: as §1
[41] = Biodistribution in Sprague-Dawley rat large intestine C&W at 5 mg/kg, po after 3 hrs; assay type: ADME, organism-based; outline: as §1
[42] = tested on: Pancreas; assay: Biodistribution in Sprague-Dawley rat pancreas at 5 mg/kg, po after 3 hrs; assay type: ADME, organism-based; outline: as §1
[43] = Biodistribution in Sprague-Dawley rat femur bone at 5 mg/kg, po after 24 hrs; assay type: ADME, organism-based, Bone element; outline: as §1
[44] = tested on: Muscle tissue; assay: Biodistribution in Sprague-Dawley rat muscle at 5 mg/kg, po after 3 hrs; assay type: ADME, organism-based; outline: as §1
[45] = Biodistribution in Sprague-Dawley rat stomach at 5 mg/kg, po after 24 hrs; assay type: ADME, organism-based; outline: as §2
[46] = tested on: Lung; assay: Biodistribution in Sprague-Dawley rat lung at 5 mg/kg, po after 24 hrs; assay type: ADME, organism-based; outline: as §1
[47] = Biodistribution in Sprague-Dawley rat femur bone at 5 mg/kg, po after 3 hrs; assay type: ADME, organism-based, Bone element; outline: as §1
[48] = tested on: Prostate gland; assay: Biodistribution in Sprague-Dawley rat prostate at 5 mg/kg, po after 24 hrs; assay type: ADME, organism-based; outline: as §1
[49] = Biodistribution in Sprague-Dawley rat epididymal fat at 5 mg/kg, po after 3 hrs; assay type: ADME, organism-based, Adipose tissue; outline: as §1
[50] = tested on: Blood; assay: Biodistribution in Sprague-Dawley rat blood at 5 mg/kg, po after 3 hrs; assay type: ADME, organism-based; outline: as §1
[51] = Biodistribution in Sprague-Dawley rat epididymal fat at 5 mg/kg, po after 24 hrs; assay type: ADME, organism-based, Adipose tissue; outline: as §1
[52] = tested on: Thyroid gland; assay: Biodistribution in Sprague-Dawley rat thyroid at 5 mg/kg, po after 24 hrs; assay type: ADME, organism-based; outline: as §2
[53] = Biodistribution in Sprague-Dawley rat small intestine C&W at 5 mg/kg, po after 24 hrs; assay type: ADME, organism-based; outline: as §1
[54] = Biodistribution in Sprague-Dawley rat mesenteric lymph at 5 mg/kg, po after 3 hrs; assay type: ADME, organism-based, Mesenteric lymph node; outline: as §1
[55] = Biodistribution in Sprague-Dawley rat stomach C&W at 5 mg/kg, po after 3 hrs; assay type: ADME, organism-based; outline: as §2
[56] = Biodistribution in Sprague-Dawley rat pituitary gland at 5 mg/kg, po after 3 hrs; assay type: ADME, organism-based; outline: as §1
[57] = Biodistribution in Sprague-Dawley rat eyes at 5 mg/kg, po after 3 hrs; assay type: ADME, organism-based, Eye; outline: as §1
[58] = tested on: Kidney; assay: Biodistribution in Sprague-Dawley rat kidney at 5 mg/kg, po after 3 hrs; assay type: ADME, organism-based; outline: as §1
[59] = Biodistribution in Sprague-Dawley rat small intestine C&W at 5 mg/kg, po after 3 hrs; assay type: ADME, organism-based; outline: as §1
[60] = tested on: Liver; assay: Biodistribution in Sprague-Dawley rat liver at 5 mg/kg, po after 24 hrs; assay type: ADME, organism-based; outline: as §1

## Cc1cc(OCP2(=O)OCC[C@@H](c3cccc(Cl)c3)O2)cc([14CH3])c1Cc1ccc(O)c(C(C)C)c1 (stereo not given in full)
[1]
  Drug uptake: 0.31 nmol/g
[2]
  Drug uptake: 0.03 nmol/g
[3]
  Drug uptake: 0.05 nmol/g
[4]
  Drug uptake: 0.36 nmol/g
[5]
  Drug uptake: 0.15 nmol/g
[6]
  Drug uptake: 0.2 nmol/g
[7]
  Drug uptake: 0.25 nmol/g
[8]
  Drug uptake: 0.77 nmol/g
[9]
  Drug uptake: 2.57 nmol/g
[10]
  Drug uptake: 0.01 nmol/g
[11]
  Drug uptake: 0.18 nmol/g
[12]
  Drug uptake: 0.14 nmol/g
[13]
  Drug uptake: 0.12 nmol/g
[14]
  Drug uptake: 0.01 nmol/g
[15]
  Drug uptake: 0.03 nmol/g
[16]
  Drug uptake: 0.06 nmol/g
[17]
  Drug uptake: 0.01 nmol/g
[18]
  Drug uptake: 6.67 nmol/g
[19]
  Drug uptake: 28.56 nmol/g
[20]
  Drug uptake: 0.12 nmol/g
[21]
  Drug uptake: 0.05 nmol/g
[22]
  Drug uptake: 0.01 nmol/g
[23]
  Drug uptake: 0.09 nmol/g
[24]
  Drug uptake: 0.01 nmol/g
[25]
  Drug uptake: 0.05 nmol/g
[26]
  Drug uptake: 0.08 nmol/g
[27]
  Drug uptake: 76.96 nmol/g
[28]
  Drug uptake: 1.23 nmol/g
[29]
  Drug uptake: 0.01 nmol/g
[30]
  Drug uptake: 2.5 nmol/g
[31]
  Drug uptake: 0.04 nmol/g
[32]
  Drug uptake: 0.06 nmol/g
[33]
  Drug uptake: 0.05 nmol/g
[34]
  Drug uptake: 0.09 nmol/g
[35]
  Drug uptake: 0.02 nmol/g
[36]
  Drug uptake: 0.64 nmol/g
[37]
  Drug uptake: 0.4 nmol/g
[38]
  Drug uptake: 0.03 nmol/g
[39]
  Drug uptake: 0.05 nmol/g
[40]
  Drug uptake: 0.15 nmol/g
[41]
  Drug uptake: 4.68 nmol/g
[42]
  Drug uptake: 0.25 nmol/g
[43]
  Drug uptake: 0.02 nmol/g
[44]
  Drug uptake: 0.07 nmol/g
[45]
  Drug uptake: 0.22 nmol/g
[46]
  Drug uptake: 0.04 nmol/g
[47]
  Drug uptake: 0.14 nmol/g
[48]
  Drug uptake: 0.03 nmol/g
[49]
  Drug uptake: 0.15 nmol/g
[50]
  Drug uptake: 0.12 nmol/g
[51]
  Drug uptake: 0.55 nmol/g
[52]
  Drug uptake: 0.03 nmol/g
[53]
  Drug uptake: 0.2 nmol/g
[54]
  Drug uptake: 16.61 nmol/g
[55]
  Drug uptake: 24.52 nmol/g
[56]
  Drug uptake: 0.09 nmol/g
[57]
  Drug uptake: 0.04 nmol/g
[58]
  Drug uptake: 0.48 nmol/g
[59]
  Drug uptake: 39.69 nmol/g
[60]
  Drug uptake: 3.67 nmol/g
